Reference: ChEMBL document CHEMBL5678805, “Intermittent administration of MEK inhibitor GDC-0973 plus PI3K inhibitor GDC-0941 triggers robust apoptosis and tumor growth inhibition” (Cancer Res, 2012)
The source made the active and inactive calls. The calls are words filed in the database; no cut-off is given here.

How the values were obtained:
[1] = Antitumor activity against human LS174T-HM7 cells xenografted in mouse assessed as tumor growth inhibition at 10 mg/kg, po; assay type: functional; conditions: read-out: TGI
How it was run: (§1)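 Single-agent dose ranging in human tumor xenograft mice at 2.5, 5 or 10 mg/kg oral. Tumor volume was measured by caliper as (L×W×W)/2. %TGI = 100×[1 − AUC(treatment/d)/AUC(vehicle/d)] from the fitted growth curve per dose group, relative to vehicle.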

MIA PaCa-2 = assay: Antitumor activity against human MIA PaCa-2 cells harboring KRAS G12C/NOTCH1 L2458V mutant xenografted in mouse assessed as tumor growth inhibition at 5 mg/kg, po; assay type: functional; conditions: read-out: TGI
How it was run: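 Human tumor xenografts in mice were dosed orally at the indicated mg/kg. Tumor volume was measured with calipers as (L×W×W)/2. %TGI = 100 × [1 − (AUC treatment/d)/(AUC vehicle/d)], using the area under the fitted tumor-growth curve per day for each dose group relative to vehicle.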

[2] = biological target: Phosphatidylinositol 4,5-bisphosphate 3-kinase catalytic subunit alpha isoform (Homo sapiens, UniProt P42336); assay: Inhibition of PI3Kalpha (unknown origin)
LOX IMVI = assay: Antiproliferative activity against human LOX IMVI cells assessed reduction in cell viability incubated for 4 days in presence of 4-(2-(1H-indazol-4-yl)-6-((4-(methylsulfonyl)piperazin-1-yl)methyl)thieno[3,2-d]pyrimidin-4-yl)morpholine by celltiter-glo assay; assay type: functional; conditions: time 4 day
How it was run: (§2)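 4-day CellTiter-Glo viability read-out on melanoma lines, cells exposed to increasing concentrations of each inhibitor alone and in combination.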

A2058 [3] = assay: Antiproliferative activity against human A2058 cells harboring BRAF V600E mutant assessed as reduction in cell viability incubated for 96 hrs in presence of 4-(2-(1H-indazol-4-yl)-6-((4-(methylsulfonyl)piperazin-1-yl)methyl)thieno[3,2-d]pyrimidin-4-yl)morpholine; assay type: functional, cell-based
NCI-H2122 = assay: Antiproliferative activity against human NCI-H2122 cells assessed as reduction in cell viability incubated for 96 hrs in presence of 4-(2-(1H-indazol-4-yl)-6-((4-(methylsulfonyl)piperazin-1-yl)methyl)thieno[3,2-d]pyrimidin-4-yl)morpholine; assay type: functional, cell-based
[4] = Antitumor activity against human A375.X1 cells harboring BRAF V600E/CDKN2A E61 mutant xenografted in mouse assessed as tumor growth inhibition at 5 mg/kg, po; assay type: functional; conditions: A375.X1, read-out: TGI; how it was run: as §1
Calu-6 [5] = assay: Antitumor activity against human Calu-6 cells harboring KRAS Q61K and TP53 R196 mutant xenografted in mouse assessed as tumor growth inhibition at 2.5 mg/kg, po; assay type: functional; conditions: read-out: TGI; how it was run: as §1
[6] = biological target: Fibroblast growth factor receptor 3 (Homo sapiens, UniProt P22607); assay: Inhibition of FGFR3 (unknown origin)
[7] = Antitumor activity against human A375.X1 cells xenografted in mouse assessed as tumor growth inhibition at 3 mg/kg, po administered once a day for 21 days in presence of 4-(2-(1H-indazol-4-yl)-6-((4-(methylsulfonyl)piperazin-1-yl)methyl)thieno[3,2-d]pyrimidin-4-yl)morpholine; assay type: functional; conditions: A375.X1, 504 h, time 21 day, read-out: TGI
How it was run: (§3)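 Human tumor xenografts in mice. Drugs given orally, as single agents or combined with the PI3K inhibitor. Schedules were daily (QD) or every third day (Q3D) over 21 days. Tumor volume was measured by caliper as (L×W×W)/2. %TGI = 100×[1 − AUC(treatment/d)/AUC(vehicle/d)] from fitted growth curves, with group means. Tumor lysates were immunoblotted for pS6.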

888-mel [8] = assay: Inhibition of AKT phosphorylation in human 888-mel cells preincubated with compound for 24 hrs followed by compound washout and measured after 2 hrs in presence of 4-(2-(1H-indazol-4-yl)-6-((4-(methylsulfonyl)piperazin-1-yl)methyl)thieno[3,2-d]pyrimidin-4-yl)morpholine by immunoblotting analysis; assay type: cell-based
How it was run: (§4)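 The medium was then exchanged to remove compound. Lysates were prepared 2 and 24 h after washout and immunoblotted for cleaved PARP, p-AKT and p-ERK using HRP secondary antibody and ECL.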

[9] = biological target: Rho-associated protein kinase 1 (Homo sapiens, UniProt Q13464); assay: Inhibition of ROCK1 (unknown origin)
[10] = biological target: Fibroblast growth factor receptor 1 (Homo sapiens, UniProt P11362); assay: Inhibition of FGFR1 (unknown origin)
[11] = Inhibition of AMPK (unknown origin); parameters: species or system Homo sapiens
[12] = Inhibition of PKA (unknown origin); parameters: species or system Homo sapiens
COLO-829 = assay: Antiproliferative activity against human COLO-829 cells assessed reduction in cell viability incubated for 4 days in presence of 4-(2-(1H-indazol-4-yl)-6-((4-(methylsulfonyl)piperazin-1-yl)methyl)thieno[3,2-d]pyrimidin-4-yl)morpholine by celltiter-glo assay; assay type: functional; conditions: time 4 day; how it was run: as §2
[13] = biological target: Serine/threonine-protein kinase 24 (Homo sapiens, UniProt Q9Y6E0); assay: Inhibition of STK24 (unknown origin)
[14] = biological target: Insulin-like growth factor 1 receptor (Homo sapiens, UniProt P08069); assay: Inhibition of IGF1R (unknown origin)
[15] = Antiproliferative activity against human SK-MEL-23 cells assessed reduction in cell viability incubated for 4 days in presence of 4-(2-(1H-indazol-4-yl)-6-((4-(methylsulfonyl)piperazin-1-yl)methyl)thieno[3,2-d]pyrimidin-4-yl)morpholine by celltiter-glo assay; assay type: functional; conditions: time 4 day; how it was run: as §2
888-mel [16] = assay: Upregulation of Bim level in human 888-mel cells preincubated with compound for 24 hrs followed by compound washout and measured after 2 hrs in presence of 4-(2-(1H-indazol-4-yl)-6-((4-(methylsulfonyl)piperazin-1-yl)methyl)thieno[3,2-d]pyrimidin-4-yl)morpholine by immunoblotting analysis; assay type: functional, cell-based
Calu-6 [17] = assay: Antitumor activity against human Calu-6 cells harboring KRAS Q61K and TP53 R196 mutant xenografted in mouse assessed as tumor growth inhibition at 10 mg/kg, po; assay type: functional; conditions: read-out: TGI; how it was run: as §1
[18] = biological target: Serine/threonine-protein kinase MARK2 (Homo sapiens, UniProt Q7KZI7); assay: Inhibition of EMK1 (unknown origin)
[19] = biological target: Phosphatidylinositol 4,5-bisphosphate 3-kinase catalytic subunit gamma isoform (Homo sapiens, UniProt P48736); assay: Inhibition of PI3Kgamma (unknown origin)
888-mel [20] = assay: Inhibition of ERK phosphorylation in human 888-mel cells preincubated for 24 hrs followed by compound washout and measured after 2 hrs in presence of 4-(2-(1H-indazol-4-yl)-6-((4-(methylsulfonyl)piperazin-1-yl)methyl)thieno[3,2-d]pyrimidin-4-yl)morpholine by immunoblotting analysis; assay type: cell-based; how it was run: as §4
A2058 [21] = assay: Antitumor activity against human A2058 cells xenografted in mouse assessed as tumor growth inhibition at 20 mg/kg, po administered every third day for 21 days in presence of 4-(2-(1H-indazol-4-yl)-6-((4-(methylsulfonyl)piperazin-1-yl)methyl)thieno[3,2-d]pyrimidin-4-yl)morpholine; assay type: functional; conditions: A2058, 504 h, time 21 day, read-out: TGI; how it was run: as §3
FaDu = assay: Antitumor activity against human FaDu cells harboring SMAD4 del/TP53 R248L/CDKN2A mutant xenografted in mouse assessed as tumor growth inhibition at 2.5 mg/kg, po; assay type: functional; conditions: read-out: TGI; how it was run: as §1

Sequence of Serine/threonine-protein kinase MARK2 (Q7KZI7 whole entry, canonical isoform): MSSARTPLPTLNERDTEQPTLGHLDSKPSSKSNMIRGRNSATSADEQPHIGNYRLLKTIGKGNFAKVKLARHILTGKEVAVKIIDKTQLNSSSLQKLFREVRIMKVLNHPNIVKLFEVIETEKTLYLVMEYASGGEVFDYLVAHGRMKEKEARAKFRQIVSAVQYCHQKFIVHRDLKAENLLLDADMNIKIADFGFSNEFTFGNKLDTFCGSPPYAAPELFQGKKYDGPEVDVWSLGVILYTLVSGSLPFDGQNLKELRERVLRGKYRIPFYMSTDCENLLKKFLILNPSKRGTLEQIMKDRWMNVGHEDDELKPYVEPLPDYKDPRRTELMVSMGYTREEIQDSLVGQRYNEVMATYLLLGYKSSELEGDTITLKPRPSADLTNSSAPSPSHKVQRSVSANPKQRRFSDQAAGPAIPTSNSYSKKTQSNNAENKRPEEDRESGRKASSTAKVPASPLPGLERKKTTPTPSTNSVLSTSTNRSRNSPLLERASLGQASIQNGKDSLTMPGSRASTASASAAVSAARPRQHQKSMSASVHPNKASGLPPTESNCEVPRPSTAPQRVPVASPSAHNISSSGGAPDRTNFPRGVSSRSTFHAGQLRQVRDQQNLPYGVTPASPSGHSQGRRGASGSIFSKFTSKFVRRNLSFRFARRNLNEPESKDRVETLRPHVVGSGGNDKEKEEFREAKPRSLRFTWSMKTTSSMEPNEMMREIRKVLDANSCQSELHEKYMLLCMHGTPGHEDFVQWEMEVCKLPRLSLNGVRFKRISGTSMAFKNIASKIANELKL
Sequence of Fibroblast growth factor receptor 1 (P11362 whole entry): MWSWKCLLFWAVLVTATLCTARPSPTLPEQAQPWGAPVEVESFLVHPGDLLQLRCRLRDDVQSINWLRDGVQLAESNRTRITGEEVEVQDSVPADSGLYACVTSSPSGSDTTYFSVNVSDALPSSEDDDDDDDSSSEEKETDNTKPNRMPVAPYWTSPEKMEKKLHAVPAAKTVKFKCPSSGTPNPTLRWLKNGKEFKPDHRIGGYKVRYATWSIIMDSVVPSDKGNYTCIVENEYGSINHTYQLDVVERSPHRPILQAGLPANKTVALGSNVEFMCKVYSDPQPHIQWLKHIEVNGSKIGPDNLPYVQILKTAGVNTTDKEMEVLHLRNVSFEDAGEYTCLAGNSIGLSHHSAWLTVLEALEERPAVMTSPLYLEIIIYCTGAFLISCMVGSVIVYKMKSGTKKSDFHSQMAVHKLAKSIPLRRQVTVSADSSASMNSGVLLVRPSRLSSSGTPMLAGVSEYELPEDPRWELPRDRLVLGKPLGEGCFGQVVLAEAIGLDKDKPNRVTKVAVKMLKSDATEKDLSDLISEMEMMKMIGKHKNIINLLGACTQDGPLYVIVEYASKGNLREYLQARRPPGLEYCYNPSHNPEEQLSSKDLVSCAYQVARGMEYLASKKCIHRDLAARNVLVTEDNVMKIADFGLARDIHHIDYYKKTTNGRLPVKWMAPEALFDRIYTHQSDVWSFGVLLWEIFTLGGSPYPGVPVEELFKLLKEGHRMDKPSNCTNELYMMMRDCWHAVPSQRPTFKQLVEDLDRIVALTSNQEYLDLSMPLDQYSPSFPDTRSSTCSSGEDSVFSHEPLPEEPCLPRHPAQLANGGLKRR
Sequence of Insulin-like growth factor 1 receptor (P08069 31-736 limits assumed): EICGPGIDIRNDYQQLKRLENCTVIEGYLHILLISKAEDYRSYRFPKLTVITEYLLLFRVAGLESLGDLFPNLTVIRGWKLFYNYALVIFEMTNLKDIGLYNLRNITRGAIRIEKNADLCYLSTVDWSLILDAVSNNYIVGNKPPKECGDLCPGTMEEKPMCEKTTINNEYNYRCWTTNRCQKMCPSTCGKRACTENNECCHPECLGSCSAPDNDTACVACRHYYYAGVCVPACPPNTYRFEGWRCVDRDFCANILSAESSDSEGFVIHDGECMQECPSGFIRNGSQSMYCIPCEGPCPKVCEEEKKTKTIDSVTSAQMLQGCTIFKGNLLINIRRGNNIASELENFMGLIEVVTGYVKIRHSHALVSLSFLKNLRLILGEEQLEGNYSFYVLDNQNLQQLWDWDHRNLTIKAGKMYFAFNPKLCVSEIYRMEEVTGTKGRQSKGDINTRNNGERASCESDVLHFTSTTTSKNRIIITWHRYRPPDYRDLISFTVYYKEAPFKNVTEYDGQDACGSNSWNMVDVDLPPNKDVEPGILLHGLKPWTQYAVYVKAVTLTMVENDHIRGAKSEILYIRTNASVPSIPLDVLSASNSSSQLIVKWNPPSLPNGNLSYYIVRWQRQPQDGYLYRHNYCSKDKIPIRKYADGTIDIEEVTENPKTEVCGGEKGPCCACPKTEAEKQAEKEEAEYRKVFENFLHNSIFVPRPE
Sequence of Insulin-like growth factor 1 receptor (P08069 741-1367 limits assumed): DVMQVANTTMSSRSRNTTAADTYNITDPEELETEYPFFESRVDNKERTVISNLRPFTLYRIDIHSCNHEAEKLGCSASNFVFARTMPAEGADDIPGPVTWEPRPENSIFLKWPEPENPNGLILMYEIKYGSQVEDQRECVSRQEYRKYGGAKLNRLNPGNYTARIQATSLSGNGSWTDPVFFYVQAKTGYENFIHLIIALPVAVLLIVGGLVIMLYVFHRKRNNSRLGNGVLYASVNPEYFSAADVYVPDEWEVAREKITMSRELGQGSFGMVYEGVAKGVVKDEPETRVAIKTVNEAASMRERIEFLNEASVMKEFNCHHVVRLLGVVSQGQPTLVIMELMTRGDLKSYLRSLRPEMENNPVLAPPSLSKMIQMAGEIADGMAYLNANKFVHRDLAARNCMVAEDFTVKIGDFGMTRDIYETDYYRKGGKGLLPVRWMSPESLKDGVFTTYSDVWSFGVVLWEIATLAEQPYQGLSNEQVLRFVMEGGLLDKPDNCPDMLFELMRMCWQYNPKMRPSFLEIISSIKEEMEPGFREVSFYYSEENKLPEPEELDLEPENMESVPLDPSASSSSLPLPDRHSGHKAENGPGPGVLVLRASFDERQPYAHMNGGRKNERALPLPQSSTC
Sequence of Rho-associated protein kinase 1 (Q13464 whole entry): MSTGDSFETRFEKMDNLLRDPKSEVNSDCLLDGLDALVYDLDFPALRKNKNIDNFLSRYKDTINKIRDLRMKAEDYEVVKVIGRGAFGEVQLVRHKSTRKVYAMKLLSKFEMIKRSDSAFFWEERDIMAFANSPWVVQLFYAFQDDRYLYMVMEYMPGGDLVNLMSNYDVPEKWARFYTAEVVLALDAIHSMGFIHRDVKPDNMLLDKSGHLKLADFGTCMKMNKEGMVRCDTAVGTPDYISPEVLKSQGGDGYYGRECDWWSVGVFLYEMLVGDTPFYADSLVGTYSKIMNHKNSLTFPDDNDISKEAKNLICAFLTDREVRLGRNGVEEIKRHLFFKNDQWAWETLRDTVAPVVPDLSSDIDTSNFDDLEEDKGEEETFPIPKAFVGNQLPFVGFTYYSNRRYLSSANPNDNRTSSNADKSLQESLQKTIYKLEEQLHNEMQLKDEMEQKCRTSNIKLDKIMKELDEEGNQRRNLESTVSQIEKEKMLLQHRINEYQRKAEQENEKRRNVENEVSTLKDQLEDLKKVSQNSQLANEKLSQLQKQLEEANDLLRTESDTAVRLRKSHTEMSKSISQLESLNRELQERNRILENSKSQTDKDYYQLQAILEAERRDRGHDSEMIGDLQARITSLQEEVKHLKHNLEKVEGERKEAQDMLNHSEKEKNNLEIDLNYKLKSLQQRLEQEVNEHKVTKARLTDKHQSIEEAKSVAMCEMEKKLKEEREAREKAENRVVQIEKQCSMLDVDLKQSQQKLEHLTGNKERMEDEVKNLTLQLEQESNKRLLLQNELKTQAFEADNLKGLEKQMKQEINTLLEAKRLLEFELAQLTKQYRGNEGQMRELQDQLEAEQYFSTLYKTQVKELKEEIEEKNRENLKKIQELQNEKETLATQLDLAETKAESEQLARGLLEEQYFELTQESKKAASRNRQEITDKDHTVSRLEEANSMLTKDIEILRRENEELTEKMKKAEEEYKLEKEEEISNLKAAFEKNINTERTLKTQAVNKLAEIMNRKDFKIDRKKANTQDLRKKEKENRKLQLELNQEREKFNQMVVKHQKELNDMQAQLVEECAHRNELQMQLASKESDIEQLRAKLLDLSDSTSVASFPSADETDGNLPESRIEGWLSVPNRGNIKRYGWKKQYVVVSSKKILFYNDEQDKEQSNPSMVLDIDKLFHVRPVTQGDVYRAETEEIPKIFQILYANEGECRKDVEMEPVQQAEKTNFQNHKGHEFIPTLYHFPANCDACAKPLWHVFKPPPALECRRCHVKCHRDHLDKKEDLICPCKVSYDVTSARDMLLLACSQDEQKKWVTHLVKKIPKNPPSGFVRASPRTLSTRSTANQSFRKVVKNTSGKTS
Sequence of Serine/threonine-protein kinase 24 (Q9Y6E0 whole entry): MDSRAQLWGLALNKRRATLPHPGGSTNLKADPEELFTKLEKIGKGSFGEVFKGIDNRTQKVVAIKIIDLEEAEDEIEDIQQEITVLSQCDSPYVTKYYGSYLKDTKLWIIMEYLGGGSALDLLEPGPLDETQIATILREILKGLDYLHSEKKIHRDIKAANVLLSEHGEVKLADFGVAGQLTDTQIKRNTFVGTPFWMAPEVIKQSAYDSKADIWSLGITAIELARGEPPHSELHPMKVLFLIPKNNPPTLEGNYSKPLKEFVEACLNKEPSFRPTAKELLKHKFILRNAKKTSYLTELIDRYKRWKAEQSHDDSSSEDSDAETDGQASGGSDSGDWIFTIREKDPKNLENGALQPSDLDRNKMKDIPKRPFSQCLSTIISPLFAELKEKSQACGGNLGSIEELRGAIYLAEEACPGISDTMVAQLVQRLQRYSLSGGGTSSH

Structure (SMILES): O=C(c1ccc(F)c(F)c1Nc1ccc(I)cc1F)N1CC(O)([C@@H]2CCCCN2)C1 [COBIMETINIB]
- inhibition in vivo at 10 mg/kg [1]: 37%
- inhibition in vivo at 5 mg/kg (MIA PaCa-2): 6%
- IC50 [2]: > 10 µM
- Activity (LOX IMVI): 60%
- Activity (A2058 [3]): inactive
- Activity (NCI-H2122): inactive
- inhibition in vivo at 5 mg/kg [4]: 106%
- inhibition in vivo at 2.5 mg/kg (Calu-6 [5]): 27.5%
- IC50 [6]: > 10 µM
- inhibition in vivo at 3 mg/kg [7]: 69%
- inhibition (888-mel [8]): Active
- IC50 [9]: > 10 µM
- IC50 [10]: > 10 µM
- IC50 [11]: > 10 µM
- IC50 [12]: > 10 µM
- Activity (COLO-829): 60%
- IC50 [13]: > 10 µM
- IC50 [14]: > 10 µM
- Activity [15]: 60%
- Activity (888-mel [16]): Active
- inhibition in vivo at 10 mg/kg (Calu-6 [17]): 44%
- IC50 [18]: > 10 µM
- IC50 [19]: > 10 µM
- inhibition (888-mel [20]): Active
- inhibition in vivo at 20 mg/kg (A2058 [21]): 83%
- inhibition in vivo at 2.5 mg/kg (FaDu): 4%
